Wee1 stabilizer: human Wee1 degradation inhibition, primary screen | HeLa Luc-Wee1K328M stability, luciferase luminescence; 100% = proteasome inhibitor MG132 effect | reporter increase, % at 5 µM | hit rate 1.2% among 220,000 | AID 1321;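 active = activation above the mean of all tested compounds plus 3 SD, set per screening run, cut at about 8.8% in these data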;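 note: cells exposed to compound for 20 h before luminescence read; 0% = DMSO alone and 100% = MG132 at 30 µM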
eIF4E 4G PPI: inhibitors of eIF4E and eIF4G interaction in translation initiation | hit rate 0.37% among 220,000 | P63073+Q04637 | TR-FRET eIF4E-eIF4GI(517-606) binding, 2 h | inhibition, % at 21.7 µM;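 note: 0% = full FRET control wells and 100% = background wells lacking eIF4GI fragment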
Target sequence (P63073 whole entry, looked up, the tested form may be a part): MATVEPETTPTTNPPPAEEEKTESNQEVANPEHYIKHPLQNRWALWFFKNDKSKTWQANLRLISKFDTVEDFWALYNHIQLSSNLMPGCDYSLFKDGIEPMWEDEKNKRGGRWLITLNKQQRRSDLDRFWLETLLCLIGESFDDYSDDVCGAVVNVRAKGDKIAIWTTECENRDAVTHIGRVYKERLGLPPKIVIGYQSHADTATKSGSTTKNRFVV
Target sequence (Q04637 whole entry, looked up, the tested form may be a part): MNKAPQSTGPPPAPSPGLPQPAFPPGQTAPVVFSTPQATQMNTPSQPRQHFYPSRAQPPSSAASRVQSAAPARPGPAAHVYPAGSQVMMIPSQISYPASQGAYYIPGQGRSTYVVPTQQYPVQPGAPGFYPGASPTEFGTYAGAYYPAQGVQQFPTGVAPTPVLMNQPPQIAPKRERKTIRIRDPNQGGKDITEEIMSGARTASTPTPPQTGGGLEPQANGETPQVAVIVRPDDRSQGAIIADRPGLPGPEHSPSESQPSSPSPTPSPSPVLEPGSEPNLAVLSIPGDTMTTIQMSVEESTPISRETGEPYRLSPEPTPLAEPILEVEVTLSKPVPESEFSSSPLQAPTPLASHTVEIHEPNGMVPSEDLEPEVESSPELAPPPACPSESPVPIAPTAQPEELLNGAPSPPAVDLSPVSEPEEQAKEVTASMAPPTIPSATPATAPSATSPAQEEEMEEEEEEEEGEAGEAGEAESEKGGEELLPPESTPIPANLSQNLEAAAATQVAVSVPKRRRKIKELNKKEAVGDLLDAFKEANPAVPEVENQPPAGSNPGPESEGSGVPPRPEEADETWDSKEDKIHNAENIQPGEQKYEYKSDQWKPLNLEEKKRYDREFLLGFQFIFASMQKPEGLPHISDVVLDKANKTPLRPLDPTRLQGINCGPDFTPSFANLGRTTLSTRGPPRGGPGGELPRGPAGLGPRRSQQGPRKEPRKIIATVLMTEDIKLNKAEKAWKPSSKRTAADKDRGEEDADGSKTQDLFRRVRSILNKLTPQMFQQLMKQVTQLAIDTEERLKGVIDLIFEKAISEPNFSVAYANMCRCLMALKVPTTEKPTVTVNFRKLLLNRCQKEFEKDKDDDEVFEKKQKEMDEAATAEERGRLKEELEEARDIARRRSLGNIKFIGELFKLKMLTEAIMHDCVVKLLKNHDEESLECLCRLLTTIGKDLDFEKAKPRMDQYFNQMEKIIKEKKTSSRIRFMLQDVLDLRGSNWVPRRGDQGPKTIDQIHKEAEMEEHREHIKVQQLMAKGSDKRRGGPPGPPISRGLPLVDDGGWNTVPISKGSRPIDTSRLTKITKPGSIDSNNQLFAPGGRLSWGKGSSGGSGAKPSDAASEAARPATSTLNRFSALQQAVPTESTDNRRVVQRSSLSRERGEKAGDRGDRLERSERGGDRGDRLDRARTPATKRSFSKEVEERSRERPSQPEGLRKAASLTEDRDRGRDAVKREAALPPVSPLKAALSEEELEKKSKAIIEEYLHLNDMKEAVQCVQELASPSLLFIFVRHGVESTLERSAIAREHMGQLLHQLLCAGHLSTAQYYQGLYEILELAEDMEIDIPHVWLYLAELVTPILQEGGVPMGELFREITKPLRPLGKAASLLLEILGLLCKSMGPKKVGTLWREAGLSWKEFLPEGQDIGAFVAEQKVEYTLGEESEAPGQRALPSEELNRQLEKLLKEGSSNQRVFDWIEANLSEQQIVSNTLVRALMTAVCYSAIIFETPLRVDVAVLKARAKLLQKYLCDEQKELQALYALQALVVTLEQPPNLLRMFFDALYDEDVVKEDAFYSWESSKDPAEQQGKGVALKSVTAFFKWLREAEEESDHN
p47phox inh: blocks human p47phox regulatory protein of NADPH oxidases | p47phox/p22phox peptide binding, fluorescence polarization, 2 h | inhibition, % at 24.7 µM | hit rate 0.53% among 220,000 | AID 1274;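 note: 0% = p47phox with labelled peptide and 100% = labelled peptide alone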
RBBP9 inh: inhibitors of human serine hydrolase RBBP9. O75884. recombinant RBBP9, FP-Rh probe fluorescence polarization. inhibition, % at 7.94 µM. hit rate 0.2% among 220,000;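 active = inhibition above the campaign mean of all tested compounds plus 3 SD, cut at about 14% in these data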;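 note: plate controls were DMSO wells with RBBP9 for no effect and wells lacking RBBP9 protein for full effect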
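Test system: recombinant human RBBP9. Quantity: 2.5 µM RBBP9 dispensing solution, before mixing. Detection: FP readout at 525/598 nm. Reagent: Serine-hydrolase probe FP-Rh, 375 nM pre-mixing. Measure: % inhibition. Control set: DMSO-treated enzyme wells and wells lacking RBBP9. Buffer or medium: Tris-NaCl-Pluronic buffer, pH 8.0. Times: preincubation 30 min plus labeling 45 min at 25 °C.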
14-3-3 Bad PPI: disrupts binding of bovine 14-3-3 zeta to phospho-Bad peptide. hit rate 0.71% among 220,000. inhibition, % at 21.7 µM. P63103. TR-FRET 14-3-3zeta/Dy647-pBad peptide displacement, 1 h;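 active = inhibition above about 70%, limit read from the data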;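 note: 0% = full 14-3-3 plus peptide FRET controls and 100% = background without 14-3-3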
* = called active by the depositor; [ ] = another dose, or the depositor's remark. In the library only some 2.8% were active in any assay of this set; here they are far more common.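 Rule for the calls, unless noted: active = inhibition above about 30% (limit read from the data); inactive = the rest.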

`CN1CCN(Cn2cc(/C=C/C(=O)c3ccccc3)c3ccccc32)CC1` gave Wee1 stabilizer 10*, eIF4E 4G PPI -2, p47phox inh -31, RBBP9 inh 7 and 14-3-3 Bad PPI -6.
C[N+]1(CC(=O)Nc2ccccc2Cl)CCN(C(=O)c2cccs2)CC1 was read as Wee1 stabilizer -1, eIF4E 4G PPI 3, p47phox inh 94*, RBBP9 inh -1 and 14-3-3 Bad PPI -1.
Cc1ccccc1OCCCN1CCCC1 was read as Wee1 stabilizer -3, eIF4E 4G PPI -1, p47phox inh -4, RBBP9 inh -8 and 14-3-3 Bad PPI 76*.
Screening Cc1cc2c(sc3c(C)ccc(C)c32)c(C)n1 returned Wee1 stabilizer 4, eIF4E 4G PPI 3, p47phox inh -3, RBBP9 inh -6 and 14-3-3 Bad PPI 0.
Screening COCCN=c1scc(-c2ccccc2)n1/N=C/c1c[nH]c2ccccc12 returned Wee1 stabilizer -2, eIF4E 4G PPI -1, p47phox inh -9, RBBP9 inh 0 and 14-3-3 Bad PPI -8.
For Cc1ccc(F)c(C2C3C=CCC(c4cccc(-c5ccc(N(C)C)cc5)c4)C3C(=O)N2Cc2ccccc2)c1 (stereo unspecified) the results were eIF4E 4G PPI 0, p47phox inh -17 and 14-3-3 Bad PPI 1.
For CC1CCN(c2c(NCC3CCC(C(=O)NC4CCCCCC4)CC3)c(=O)c2=O)CC1 (stereo unspecified) the results were Wee1 stabilizer -1, eIF4E 4G PPI -2, p47phox inh -8, RBBP9 inh -5 and 14-3-3 Bad PPI 86*.
COc1cc(NC(=O)CCNS(=O)(=O)c2ccc3c(c2)CCC(=O)N3)cc(OC)c1 was read as Wee1 stabilizer 0, eIF4E 4G PPI 2, p47phox inh -6, RBBP9 inh -9 and 14-3-3 Bad PPI -1.
`c1ccc(CCn2nnnc2C(c2cccnc2)N2CCOCC2)cc1` (stereo unspecified) gave Wee1 stabilizer 0, eIF4E 4G PPI -2, p47phox inh 8, RBBP9 inh 0 and 14-3-3 Bad PPI -9.
`COC(=O)c1sccc1NC(=O)CC1C(=O)NCCN1C(=O)Nc1cc(Cl)ccc1OC` (stereo unspecified) gave Wee1 stabilizer 8.9*, eIF4E 4G PPI -13, p47phox inh -7, RBBP9 inh -16 and 14-3-3 Bad PPI 4.
For N#C/C(=C\c1ccc(N2CCCCC2)o1)C(N)=O the results were Wee1 stabilizer -3, eIF4E 4G PPI 6, p47phox inh -24, RBBP9 inh -6 and 14-3-3 Bad PPI -17.
For CSc1ncccc1C(=O)Nc1nnc(C2CC2)s1 the results were Wee1 stabilizer 0, eIF4E 4G PPI 1, p47phox inh 0, RBBP9 inh -3 and 14-3-3 Bad PPI 6.
Cc1nn2c(N)c(C#N)cnc2c1-c1ccc(Cl)cc1 was read as Wee1 stabilizer -2, eIF4E 4G PPI -8, p47phox inh -11, RBBP9 inh -3 and 14-3-3 Bad PPI 0.
Screening CCCCC(=O)Nc1nn(CC(C)C)c2nc3ccccc3cc12 returned Wee1 stabilizer -3, eIF4E 4G PPI 1, p47phox inh -16, RBBP9 inh -9 and 14-3-3 Bad PPI 82*.
Screening CCC(=O)NCc1cc(-c2nn(C)c(=O)c3ccccc23)ccc1C returned Wee1 stabilizer 2, eIF4E 4G PPI 1, p47phox inh -2, RBBP9 inh 2 and 14-3-3 Bad PPI -2.
`Cc1ccc(Nc2nc(/N=C/N(C)C)n[nH]2)cc1C` gave Wee1 stabilizer 4, eIF4E 4G PPI -1, p47phox inh 1, RBBP9 inh -1 and 14-3-3 Bad PPI -7.
Nn1c(SCc2nc3ccccn3c2Br)nnc1-c1cccnc1 was read as Wee1 stabilizer 0, eIF4E 4G PPI 2, p47phox inh 57*, RBBP9 inh -6 and 14-3-3 Bad PPI -9.
CCc1ccc(NC(=S)N(CCN2CCOCC2)Cc2ccccc2F)cc1 was read as Wee1 stabilizer 0, eIF4E 4G PPI 0, p47phox inh -17, RBBP9 inh -9 and 14-3-3 Bad PPI -5.
Cc1cc(Br)ccc1NCc1ccccn1 was read as Wee1 stabilizer -2, eIF4E 4G PPI 7, p47phox inh -2, RBBP9 inh -7 and 14-3-3 Bad PPI 76*.
For COc1cc(C2/C(=C(/O)c3ccccc3)C(=O)C(=O)N2c2ccccn2)ccc1O (stereo unspecified) the results were Wee1 stabilizer -3, eIF4E 4G PPI 82*, p47phox inh -1, RBBP9 inh -5 and 14-3-3 Bad PPI -14.
For CC(C)CNC(=O)Cn1c(=O)c2c(ncn2CC(C)C)n(Cc2ccccc2)c1=O the results were Wee1 stabilizer 2, eIF4E 4G PPI 0, p47phox inh -3, RBBP9 inh -8 and 14-3-3 Bad PPI 90*.
Cc1ccc(NC(=O)/C(CN(C)C)=N\O)cc1 was read as Wee1 stabilizer 4, eIF4E 4G PPI -5, p47phox inh -7, RBBP9 inh -4 and 14-3-3 Bad PPI 93*[fluorescence artefact?].
Screening CCOC(=O)c1ccc(S(=O)(=O)NCC(C)(C)N2CCOCC2)cc1 returned Wee1 stabilizer 3, eIF4E 4G PPI 3, p47phox inh 2, RBBP9 inh -6 and 14-3-3 Bad PPI -8.
Screening CSc1cccc(NC(=S)N(CCCN2CCCC2)Cc2cccs2)c1 returned Wee1 stabilizer 8, eIF4E 4G PPI 2, p47phox inh 10, RBBP9 inh -7 and 14-3-3 Bad PPI -13.
For COc1cc(C(=O)Nc2ccc(C#N)cc2)c([N+](=O)[O-])cc1OC the results were Wee1 stabilizer -2, eIF4E 4G PPI 3, p47phox inh 22, RBBP9 inh 1 and 14-3-3 Bad PPI 2.
Screening CC1CCc2c(C(=O)Nc3ccccn3)csc2C1 (stereo unspecified) returned Wee1 stabilizer 4, eIF4E 4G PPI -8, p47phox inh -1, RBBP9 inh -8 and 14-3-3 Bad PPI -2.
`COc1ccc(C(=O)NC(=O)COC(=O)c2ccc3ncsc3c2)cc1` gave Wee1 stabilizer 1, eIF4E 4G PPI -3, p47phox inh -7, RBBP9 inh -2 and 14-3-3 Bad PPI 78*.
`O=[N+]([O-])c1ccc2c(c1)C(O)n1nc(-c3ccc(Cl)cc3Cl)nc1S2` (stereo unspecified) gave Wee1 stabilizer 13*, eIF4E 4G PPI 0, p47phox inh -6, RBBP9 inh -12 and 14-3-3 Bad PPI 11.
For CCN1CCN(Cc2ccc(NC(=O)c3cc(NC(=O)C(=O)c4c[nH]c5ccccc45)cc(OC)c3)cc2C(F)(F)F)CC1 the results were eIF4E 4G PPI 10, p47phox inh 37* and 14-3-3 Bad PPI 25.
Screening O=C1C2CCCN2C(=O)N1CCCCN1CCN(c2ccccc2)CC1 (stereo unspecified) returned Wee1 stabilizer 3, eIF4E 4G PPI 0, p47phox inh -8, RBBP9 inh -7 and 14-3-3 Bad PPI 39.

Source: PubChem
